KCNQ1 pot = potentiators or activators of KCNQ1 channel, primary screen, cell-based, thallium flux, high-throughput | B-score at 10 µM | CHO-K1 KCNQ1, thallium flux FluxOR fluorescence; active compounds read high | hit rate 0.35% among 310,000;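 active means fluorescence ratio B-score, a plate-corrected score, at least three library SD, with initial intensity B-score within 5 SD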
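Test system: CHO-K1 cells stably expressing KCNQ1 / Medium: assay buffer / Also added: depolarizing K+/Tl+ stimulus, K2SO4 and Tl2SO4 each 12.5 mM in 5x stock / Incubation: 90 min dye loading and 20 min compound exposure, both at room temperature / Signal: thallium influx via FluxOR fluorescence, kinetic imaging / Evaluation: B score of baseline-normalized fluorescence ratio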
KCNK9 inh = KCNK9 potassium channel inhibitors, primary screen, HEK293 cells, thallium flux. FluxOR thallium flux fluorescence; active compounds read low. B-score at 10 µM. hit rate 1.2% among 310,000;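 active means ratio B-score over 3 SD below the library mean, with starting fluorescence within 5 SD of its mean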;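 further: negative B-score means less thallium flux so channel inhibition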
hERG rescue = hERG rescue from dofetilide block, primary screen, cell-based, CHO-hERG, FluxOR thallium flux, dofetilide IC70; Voltage-gated inwardly rectifying potassium channel KCNH2 (Homo sapiens), Q12809; dofetilide IC70 present; activation (rescue from dofetilide block), less the hit threshold, % at 10 µM; hit rate 0.51% among 310,000;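 active means activation above the mean of controls blocked by dofetilide plus 5 SD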;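 further: thallium influx through hERG after potassium depolarization seen as dye fluorescence rise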
Target sequence (Q12809 whole entry, looked up): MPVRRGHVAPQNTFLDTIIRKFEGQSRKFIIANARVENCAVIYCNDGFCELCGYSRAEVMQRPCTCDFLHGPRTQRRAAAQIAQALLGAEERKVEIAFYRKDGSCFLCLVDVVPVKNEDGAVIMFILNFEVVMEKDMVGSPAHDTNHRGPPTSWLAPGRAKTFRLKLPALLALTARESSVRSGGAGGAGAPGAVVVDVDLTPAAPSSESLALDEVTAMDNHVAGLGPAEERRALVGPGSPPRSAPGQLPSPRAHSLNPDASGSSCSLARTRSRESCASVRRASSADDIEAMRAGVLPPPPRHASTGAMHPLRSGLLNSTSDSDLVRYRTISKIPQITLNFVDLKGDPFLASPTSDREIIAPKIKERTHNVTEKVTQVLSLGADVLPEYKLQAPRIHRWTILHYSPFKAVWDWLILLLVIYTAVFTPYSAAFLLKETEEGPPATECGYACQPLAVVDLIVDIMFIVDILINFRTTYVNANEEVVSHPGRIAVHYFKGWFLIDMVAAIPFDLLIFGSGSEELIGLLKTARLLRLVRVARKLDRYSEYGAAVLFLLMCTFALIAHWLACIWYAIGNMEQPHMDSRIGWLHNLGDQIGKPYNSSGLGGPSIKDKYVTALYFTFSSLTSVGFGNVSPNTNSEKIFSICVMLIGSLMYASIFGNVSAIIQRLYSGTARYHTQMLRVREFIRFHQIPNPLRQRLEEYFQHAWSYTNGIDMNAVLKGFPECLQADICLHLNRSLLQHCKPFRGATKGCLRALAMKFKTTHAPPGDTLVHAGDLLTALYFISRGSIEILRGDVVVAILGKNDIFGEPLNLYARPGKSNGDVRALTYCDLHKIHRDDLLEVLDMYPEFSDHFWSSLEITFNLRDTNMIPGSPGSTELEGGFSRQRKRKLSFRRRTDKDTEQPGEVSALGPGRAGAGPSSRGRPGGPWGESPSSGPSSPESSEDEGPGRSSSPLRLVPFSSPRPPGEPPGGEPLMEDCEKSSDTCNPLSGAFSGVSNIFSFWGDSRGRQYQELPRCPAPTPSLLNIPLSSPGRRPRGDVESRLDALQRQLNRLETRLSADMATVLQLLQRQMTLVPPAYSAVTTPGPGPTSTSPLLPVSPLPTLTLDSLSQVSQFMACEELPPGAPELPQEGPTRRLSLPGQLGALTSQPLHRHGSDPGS
KCNK3 block = human KCNK3 channel inhibitors, primary screen, CHO cells, FluxOR thallium flux, B-score; FluxOR fluorescence; active compounds read low; B-score at 10 µM; hit rate 0.84% among 340,000; AID 602410, 2012;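 active means B-score under library mean minus 4 SD, starting fluorescence ratio at most library mean plus 5 SD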;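 further: more negative B-score means stronger inhibition of thallium flux through KCNK3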
KCNQ1 block = inhibitors of human KCNQ1 channel, primary screen, cell-based, thallium flux, high-throughput. Potassium voltage-gated channel subfamily KQT member 1 (Homo sapiens), P51787. CHO-K1 KCNQ1, FluxOR thallium flux fluorescence; active compounds read high. B-score at 10 µM. hit rate 1.3% among 310,000. AID 2642, 2010;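 active means compounds whose thallium flux B-score, printed positive for inhibition, exceeds three library SD while starting fluorescence stays within three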;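 further: channel opened by potassium depolarization with thallium stimulus after 20 min compound exposure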
Kir21 inh = inhibitors of mouse Kir2.1 inward-rectifier potassium channel; Inward rectifier potassium channel 2 (Mus musculus), P35561; HEK293-Kir2.1, FluxOR thallium flux fluorescence; active compounds read low; B-score at 10 µM; hit rate 0.85% among 310,000; AID 1672, 2009;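 active means fluorescence ratio B-score at or below minus 3 SD of library scores, with starting-brightness B-score within 2 SD, cut at about -4.2 in these data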;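 further: channel flux triggered by added potassium and thallium sulfate stimulus; B-score of peak minus minimum fluorescence over baseline after thallium stimulus; more negative B-score means stronger Kir2.1 block with less thallium influx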
Large screens that a line does not name were inactive. The list is not random: actives were taken first. Their share in the collection is about 3.8%.

NC1=NC(=O)NC1(c1ccccc1)c1ccccc1	none (no result: KCNQ1 pot, KCNK9 inh, hERG rescue, KCNQ1 block, Kir21 inh)
Cc1ccc2nc(NC(=O)CSc3nc(=O)n(CCN(C)C)c4c3CCCC4)sc2c1	none
Clc1ccc(Nc2ccc(NCc3ccccc3)nn2)cc1	Kir21 inh -5.46
OC(CN1CCN(c2ccccc2)CC1)Cn1c2ccccc2c2ccccc21 (configuration not stated)	none
Cc1ccc(S(=O)(=O)N2CCCC(CCC(=O)NCc3ccccc3F)C2)s1 (configuration not stated)	KCNK9 inh -8
COc1ccc(CN2CCC(C(=O)Nc3ccc(Oc4cccnc4)cc3)CC2)cc1	Kir21 inh -5.38
CCC[C@@H](CN[C@@H](CNC)C(C)C)NCCCCc1ccccc1	none
c1ccc2c(c1)[nH]c1c(N3CCSCC3)ncnc12	KCNK3 block -9.7 (no result: KCNQ1 pot, KCNK9 inh, hERG rescue, KCNQ1 block, Kir21 inh)
CCOC(=O)C1(Cc2ccccc2C(F)(F)F)CCN(C2CCN(C(C)=O)CC2)CC1	none
C=C(C)CC(NCc1ccco1)c1ccc(OC)cc1 (configuration not stated)	Kir21 inh -5.4
COc1ccccc1N1C(=O)C2C(C(=O)c3ccccc3)=NN(c3ccccc3)C2C1=O (configuration not stated)	KCNQ1 block 6
CC(=O)Nc1ccc2c(c1)Cc1ccc(Cl)cc1-2	none (no result: KCNQ1 pot, KCNK9 inh, hERG rescue, KCNQ1 block, Kir21 inh)
CC1=C(C#N)C(=O)N(C2CCS(=O)(=O)C2)C(=O)/C1=C\c1ccc(C)o1 (configuration not stated)	KCNK9 inh -6.9, KCNQ1 block 7 (no result: KCNK3 block)
COC(=O)c1ccc(OCCN2CCCCCC2)cc1	none
Cc1[nH]c(SCC(=O)Nc2cc(S(C)(=O)=O)ccc2Cl)nc1Cc1ccccc1	none (no result: KCNQ1 pot, KCNK9 inh, hERG rescue, KCNQ1 block, Kir21 inh)
O=C(Nc1ccc2c(c1)OCO2)N1CCCC1	none
Cc1cc(C)c(O)c(NC(=S)NC(=O)Cc2ccccc2)c1	hERG rescue 4.8
C[C@H](CO)N1C[C@H](C)[C@@H](CN(C)S(=O)(=O)c2cn(C)cn2)Oc2c(NS(=O)(=O)c3cn(C)cn3)cccc2C1=O	none (no result: KCNQ1 pot, KCNK9 inh, hERG rescue, KCNQ1 block, Kir21 inh)
COC(=O)Cn1c2c(c3cc(C)ccc31)CCCC2NC(C)c1ccccc1 (configuration not stated)	hERG rescue 4.9
Cc1ccc(CN(C)CC(=O)NC(C)c2ccccc2)cc1 (configuration not stated)	Kir21 inh -4.29
COCCn1c(C)cc(C(=O)COC(=O)c2[nH]c(C)c(C(C)=O)c2C)c1C	none (no result: KCNQ1 pot, KCNK9 inh, hERG rescue, KCNQ1 block, Kir21 inh)
O=C(NCc1nc2ccccc2[nH]1)c1ccc(S(=O)(=O)N2CCCC2)cc1	hERG rescue 8.1
CC(C(=O)NC1C=CS(=O)(=O)C1)N1C(=O)/C(=C\c2ccccc2)SC1=S (configuration not stated)	none
CC(O)CNc1nc2ccccc2n1-c1ncnc2sc3c(c12)CCC3 (configuration not stated)	Kir21 inh -7.62
O=C(Cn1c(CO)nc2ccccc21)Nc1ccccc1Cl	Kir21 inh -9.4
Cc1ccnc(NC(=O)CNC(=O)c2ccc3c(c2)OCO3)c1	KCNQ1 pot 15
Cc1cc(C(=O)N/N=C/c2cc(N=Nc3ccccc3)ccc2O)n[nH]1	none
O=C(CCC1CCCCC1)Nc1cc(Cl)ccc1N1CCOCC1	KCNK3 block -9 (no result: KCNQ1 pot, KCNK9 inh, hERG rescue, KCNQ1 block, Kir21 inh)
CCCCNS(=O)(=O)c1ccc2nc(SCC(=O)Nc3sccc3C#N)[nH]c2c1	KCNQ1 block 11
Nc1nc2c(s1)CCc1ccccc1-2	none
Cc1c(C=O)c2ccccc2n1CC(=O)NCc1ccc2c(c1)OCO2	none
Cc1ccccc1C(=O)N1CCC(C(=O)Nc2ccc(F)cc2)CC1	none
Cc1cc(C)cc(OCC(=O)N2CCN(c3ncccn3)CC2)c1	none (no result: KCNQ1 pot, KCNK9 inh, hERG rescue, KCNQ1 block, Kir21 inh)
COC(=O)C1=C(C)N(c2cccc(OC)c2)C(=O)/C1=C\c1ccco1	KCNK9 inh -7.29
CS/C(=N/S(=O)(=O)c1ccc(C)cc1)c1ccccc1	Kir21 inh -10.1
CC(C)c1ccc(OCC(=O)NNC(=S)NC(=O)c2ccco2)c(Br)c1	KCNQ1 pot 47
COc1ccc(NC(=O)C2=C(C)Nc3nc(CCCO)nn3C2c2ccc(OC)c(OC)c2)cc1 (configuration not stated)	none
Cc1cc(NC(=O)c2cccs2)cc(-c2nc3ncccc3o2)c1O	KCNK9 inh -8
O=C(N/N=C/c1c(F)cccc1Cl)c1ccc(Cn2cc(Br)cn2)o1	none
COc1ccc(CNc2oc(-c3cccc4ccccc34)nc2C#N)cc1	KCNK9 inh -7.3
CCC[C@@H](CNC)NC[C@H](Cc1ccccc1)NCCCCc1ccccc1	Kir21 inh -4.5
O=C(c1cccs1)c1ccc(-c2cccs2)s1	KCNK9 inh -6.8
COc1cc(Cl)c(C)cc1NC(=O)CSc1sc2c(O)cc(=O)[nH]c2c1C#N	hERG rescue 4.7
CC(C)(C)c1ccc(S(=O)(=O)CC(O)CSc2nc3c(cc2C#N)CCCC3)cc1 (configuration not stated)	none
COc1ccc(S(=O)(=O)N2CCCC(C(=O)NCc3cccnc3)C2)cc1OC (configuration not stated)	none
O=C1Cc2cc([N+](=O)[O-])ccc2N1c1c(Cl)cccc1Cl	none
Cc1noc(C)c1CSCC(=O)Nc1ccccc1N1CCCCC1	Kir21 inh -9.9
Cc1sc(-c2ccccn2)nc1OC(=O)c1ccc(Cl)cc1	none
c1ccc(-c2nnc3ccc(N4CCCC4)nn23)cc1	none
O=C(O)C(C1CCCCC1)C1(O)CCCC1 (configuration not stated)	none (no result: KCNQ1 pot, KCNK9 inh, hERG rescue, KCNQ1 block, Kir21 inh)
O=C(Nc1ccccc1)OCCCCCOC(=O)Nc1ccccc1	hERG rescue 7.7
Cc1ccc2nc(/C(C#N)=C\c3cc(C)n(-c4cccc([N+](=O)[O-])c4)c3C)[nH]c2c1	KCNQ1 block 8
COc1ccc(OC)c(NC(=O)CSc2sc3c(O)cc(=O)[nH]c3c2C#N)c1	none
CCOC(=O)Cn1c(=N)n(CCOc2cccc(C)c2)c2ccccc21	none (no result: KCNQ1 pot, KCNK9 inh, hERG rescue, KCNQ1 block, Kir21 inh)
Cc1ccc(NC(=O)c2oc3ccc(Br)cc3c2C)cc1S(=O)(=O)N1CCOCC1	none (no result: KCNQ1 pot, KCNK9 inh, hERG rescue, KCNQ1 block, Kir21 inh)
Cc1ccc(S(=O)(=O)Oc2ccccc2/C=C2/SC(=O)NC2=O)cc1	KCNQ1 block 9
O=C1C2C3C=CC(C4CC34)C2C(=O)N1/N=C/c1ccc(-c2ccc(F)cc2[N+](=O)[O-])o1 (configuration not stated)	hERG rescue 8.1
